In the library only some 2.9% were active in any assay of this set; here they are far more common.
HTRA1 inh = blocks human HTRA1 serine peptidase; recombinant HTRA1, FP-rhodamine activity-based probe, fluorescence polarization; 340,000 compounds, 0.5% hits; AID 504803; inhibition, % at 5.96 µM; Q92743; in the data active = inhibition above about 36%;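 note: 0% = enzyme with DMSO and 100% = wells lacking enzyme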
TCR-CD3 inh = inhibitors of human TCR-CD3 interaction; TAMRA-labeled TCR probe fluorescence, biochemical; 360,000 compounds, 0.37% hits; inhibition, % at 9.4 µM; in the data active = inhibition above about 19%;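 note: recombinant mutant TCR 2C K166C tagged with TAMRA read by polarization; 0% = receptor in buffer alone and 100% = receptor with positive control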
SIAE primary = inhibitors of human sialic acid acetylesterase SIAE | SIAE FP-Rh probe binding, fluorescence polarization | 370,000 compounds, 0.69% hits | inhibition, % at 9.66 µM | AID 1053197 | Q9HAT2;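 active = inhibition above a cutoff: mean of compounds within the control limits plus 3 SD of those, cut at about 17% in these data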;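 note: 0% = plate median of compound wells and 100% = probe without SIAE protein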
PRMT1 FP inh = inhibitors of human PRMT1 | Q99873 | recombinant PRMT1, activity-based probe fluorescence polarization | inhibition, % at 2.79 µM | 370,000 compounds, 1.3% hits | AID 652257;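 active = inhibition above about 21% made by adding two undisclosed values, limit read from the data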
Target sequence (Q99873 whole entry, looked up): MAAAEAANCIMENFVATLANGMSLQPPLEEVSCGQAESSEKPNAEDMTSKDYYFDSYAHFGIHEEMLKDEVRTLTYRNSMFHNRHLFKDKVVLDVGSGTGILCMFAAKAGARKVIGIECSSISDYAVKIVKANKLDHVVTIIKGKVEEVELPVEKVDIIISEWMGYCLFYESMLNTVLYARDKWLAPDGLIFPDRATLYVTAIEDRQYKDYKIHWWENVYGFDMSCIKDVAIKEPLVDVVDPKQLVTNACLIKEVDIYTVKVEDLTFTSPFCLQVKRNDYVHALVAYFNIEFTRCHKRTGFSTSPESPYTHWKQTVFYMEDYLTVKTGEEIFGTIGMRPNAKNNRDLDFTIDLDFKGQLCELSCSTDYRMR
ABHD4 inh = inhibits mouse alpha/beta hydrolase domain 4; 370,000 compounds, 0.54% hits; purified mABHD4, FP-Rh probe fluorescence polarization; Q8VD66; AID 720543; inhibition, % at 8.92 µM;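 active = inhibition exceeding the mean over every tested compound plus 3 SD, cut at about 30% in these data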;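 note: 0% = plate median of compound wells and 100% = S159A mutant with DMSO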
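Doses – 8.92 µM, single dose · Material – wild-type mouse ABHD4 protein · Replication – single well per compound (singlicate) · Measure – percent inhibition of probe binding, normalized to plate controls · Schedule – 45 min compound pre-incubation plus 60 min probe step, 25 °C · Detection – fluorescence polarization with parallel and perpendicular emission, 525/598 nm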
PAD4 FP inh = blocks human protein arginine deiminase 4 | Q9UM07 | recombinant PAD4, RCA probe fluorescence polarization | inhibition, % at 6.36 µM | 330,000 compounds, 0.41% hits | AID 485272;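 active = percent inhibition above a cutoff equal to the mean of all tested compounds plus 3 SD, cut at about 15% in these data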;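 note: 0% = PAD4 with RCA probe and DMSO and 100% = probe without PAD4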
SIAE inh conf = confirmation of human SIAE inhibitors | SIAE FP-Rh activity-based probe, fluorescence polarization | inhibition, % at 9.66 µM | shares compounds with SIAE primary | 2,300 compounds, 13% hits | AID 1117263;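 active = mean inhibition of the replicates above the hit cutoff set in the primary screen, cut at about 17% in these data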;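 note: 0% = SIAE with DMSO and probe and 100% = probe without SIAE; inhibitors lower polarization as more probe stays unbound to SIAE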
Active calls of the source: *; x = not tested or not shown.

SMILES	HTRA1 inh	TCR-CD3 inh	SIAE primary	PRMT1 FP inh	ABHD4 inh	PAD4 FP inh	SIAE inh conf
COc1ccc(/C=C2/CN(Cc3ccc(OC)cc3OC)C3=NC(c4ccc5ccccc5c4)CC(=O)N32)cc1 (centres undefined)	x	x	-6	4	-15	x	x
COc1ccccc1CN1CCNC(=O)C1CC(=O)NCCCn1cccn1 (centres undefined)	-5	4	40*	-2	4	2	8
CCOc1ccc(C(=S)N2CCCC2)cc1	6	-6	-1	2	7	2	x
CCCN(CCC)CC(O)Cn1cc(/C=C/C(=O)c2ccccc2)c2ccccc21 (centres undefined)	-8	0	18*	-8	5	x	-6
CCOC(=O)N1CCN(C(=O)C[C@H]2C[C@@]3(C(=O)OC)C(=C[C@H](C(C)(C)C)O[C@@H]3C)N(Cc3ccco3)C2=O)CC1	x	x	-2	-2	-3	x	x
COc1ccc(CNS(=O)(=O)/C=C/c2ccccc2CNC(=O)OC(C)(C)C)cc1	x	x	6	-5	-3	x	x
CCC(=O)N(C1=C(NC)C(=O)c2ccccc2C1=O)C(C)C	5	6	-1	-2	2	-5	x
Cc1cc(OC(=O)c2cc(F)c(F)cc2Cl)nc(C)n1	7	-1	19*	-2	7	-6	3
CCN(CC)c1ccc(/C=N/NC(=O)c2nnn(-c3nonc3N)c2-c2ccc(C)cc2)cc1	1	-2	25*	-2	1	-2	4
COC(=O)C(NC(=O)c1ccco1)(Nc1ccc(Br)cn1)C(F)(F)F (centres undefined)	-4	-14	22*	-2	2	5	0
COc1cc2ccccc2cc1C(=O)N1CCN(C(C)=O)CC1	5	1	22*	-3	0	-6	2
COc1ccc(CNc2ccc3c(c2)ncn3C)cc1OC	1	1	18*	4	5	-3	6
CCN1C(=O)[C@H]2[C@@H](c3ccc(C)cc3)N3C(=O)N(c4cccc(Cl)c4)C(=O)[C@@]3(C)[C@H]2C1=O	-8	7	23*	0	1	-2	4
O=C(COC(=O)c1ccc(CSc2ccc(Cl)cc2)cc1)Nc1ccccc1	-3	1	20*	-2	1	-3	-4
Cc1ccc(C(=O)N2CC=C(c3ccccc3)CC2)s1	-13	7	19*	2	1	5	0
Cc1c(C2(O)CCCCC2)[nH]c2ccc(C#N)cc12	-10	1	18*	-2	1	-3	0
COC(=O)[C@]12C[C@H](CC(=O)NCc3cccc(C(F)(F)F)c3)C(=O)N(Cc3ccc4c(c3)OCO4)C1=C[C@H](C(C)C)O[C@@H]2C1CC1	x	x	-7	-1	-14	x	x
Cn1nnnc1SCC(=O)Nc1ccc(C(=O)N2CCN(Cc3ccccc3F)CC2)cc1	-4	4	18*	-1	5	0	5
Cc1ccc(C2c3c(n[nH]c3C)C(=O)N2Cc2ccccc2)cc1 (centres undefined)	x	-5	5	-1	-10	x	x
Cc1cc2ccccn2c1C(=O)c1ccc(S(=O)(=O)N(C)C)cc1	-6	-4	19*	-1	-4	-2	1
COc1ccc(S(=O)(=O)Nc2noc3ccccc23)cc1	2	2	-4	0	7	-8	x
C[C@H](O)[C@@H]1C(=O)N2CCc3c([nH]c4c(-c5ccc6c(c5)OCO6)cccc34)[C@@H]2C[C@@H]1N(C)C(=O)c1ccccc1F	x	x	0	3	-3	x	x
S=c1[nH]nc(-c2c[nH]c3ccccc23)o1	-4	9	3	9	0	8	x
CCN1/C(=C/C=C/c2sc3ccccc3[n+]2CC)Sc2ccccc21	-141	x	x	x	x	-112	x
CCOC(=O)c1[nH]c2ccc(Br)cc2c1NC(=O)CCN1CCN(C(=O)OCC)CC1	-6	5	18*	-1	-7	1	0
O=C(c1ccc2c3n(nc2c1)-c1ccccc1CO3)N1CCCCC1	-8	1	17*	-2	12	-3	-2
Cc1cc(C)nc(N2CCCC(C(=O)NC(C)C)C2)n1 (centres undefined)	8	1	18*	-2	0	-2	-5
